Consider three compounds from ChEMBL document CHEMBL3580530, “Allotides: Proline-Rich Cystine Knot α-Amylase Inhibitors from Allamanda cathartica” (J Nat Prod, 2015).

Series [1] can be described thus: Thermal stability assessed as compound degradation at 100 degC incubated for 1 hr. The series is classed as physicochemical. The procedure, abridged: (§1)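 Peptide heated at 100 °C for 1 h. Intact peptide monitored by UPLC and MS.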
A short description of series [2]: Thermal stability assessed as compound degradation in presence of chymotrypsin at 37 degC incubated for 4 hrs. The series is classed as ADME. The settings on record: isolated protein. The procedure, abridged:
(§2)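 Peptide incubated with chymotrypsin at 37 °C for 4 h. Intact peptide monitored by UPLC and MS.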

Series [3] concerns the target Alpha-amylase (Tenebrio molitor) (UniProt P56634). Nature of the series: (§3) Inhibition of Tenebrio molitor alpha-amylase pre-incubated for 20 mins at 37 degC by bernfeld method. The procedure, abridged: (§4)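 Bernfeld method. Peptide preincubated with α-amylase for 20 min at 37 °C. Hydrolysis started with 1% starch, run 5 min, then stopped with dinitrosalicylic acid color reagent. Absorbance read at 540 nm, with untreated enzyme set as 100%. Enzyme sources: T. molitor larval extract, human saliva, porcine pancreas, A. oryzae.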

The target of series [4] is T1, Alpha-amylase 1A (Homo sapiens) (UniProt P0DUB6).
T1 sequence (whole entry): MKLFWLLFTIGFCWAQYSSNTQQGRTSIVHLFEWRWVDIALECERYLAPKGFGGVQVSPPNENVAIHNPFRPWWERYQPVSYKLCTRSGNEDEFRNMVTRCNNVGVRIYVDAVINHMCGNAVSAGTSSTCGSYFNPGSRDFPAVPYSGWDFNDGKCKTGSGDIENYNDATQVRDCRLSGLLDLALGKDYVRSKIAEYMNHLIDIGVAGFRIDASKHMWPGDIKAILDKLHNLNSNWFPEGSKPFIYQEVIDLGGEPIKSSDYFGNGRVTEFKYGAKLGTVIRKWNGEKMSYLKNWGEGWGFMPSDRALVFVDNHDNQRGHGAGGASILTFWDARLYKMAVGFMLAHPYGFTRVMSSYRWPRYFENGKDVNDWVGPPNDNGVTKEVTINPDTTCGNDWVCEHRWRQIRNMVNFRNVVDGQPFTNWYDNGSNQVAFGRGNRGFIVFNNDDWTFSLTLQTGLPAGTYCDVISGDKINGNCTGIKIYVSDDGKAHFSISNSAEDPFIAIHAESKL
Nature of the series: Inhibition of alpha-amylase in human saliva pre-incubated for 20 mins at 37 degC by bernfeld method. The gist of the method: as §4

In series [5] the target is T2, Pancreatic alpha-amylase (Sus scrofa) (UniProt P00690).
T2 sequence (whole entry): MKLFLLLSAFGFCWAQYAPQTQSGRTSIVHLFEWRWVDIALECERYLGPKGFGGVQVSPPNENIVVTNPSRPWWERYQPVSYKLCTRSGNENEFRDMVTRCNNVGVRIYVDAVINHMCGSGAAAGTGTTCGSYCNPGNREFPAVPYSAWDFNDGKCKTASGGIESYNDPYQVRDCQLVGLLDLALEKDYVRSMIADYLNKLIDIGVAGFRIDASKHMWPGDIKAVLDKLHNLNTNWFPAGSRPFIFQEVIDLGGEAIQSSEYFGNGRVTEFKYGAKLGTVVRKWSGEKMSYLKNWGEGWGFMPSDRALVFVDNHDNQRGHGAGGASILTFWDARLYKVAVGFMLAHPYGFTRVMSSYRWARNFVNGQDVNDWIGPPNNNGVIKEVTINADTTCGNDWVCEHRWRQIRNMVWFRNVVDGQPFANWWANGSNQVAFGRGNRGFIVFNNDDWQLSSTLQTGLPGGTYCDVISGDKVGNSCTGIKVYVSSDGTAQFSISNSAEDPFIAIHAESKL
Description: Inhibition of porcine pancreas alpha-amylase pre-incubated for 20 mins at 37 degC by bernfeld method. The gist of the method:
as §4

Series [6] concerns Aspergillus oryzae. Nature of the series: Inhibition of Aspergillus oryzae alpha-amylase pre-incubated for 20 mins at 37 degC by bernfeld method. The gist of the method:
as §4

A short description of series [7]: Thermal stability assessed as compound remaining at 100 degC incubated for 1 hr by UPLC and MS method. The series is classed as physicochemical. As to conditions: read-out: Stability. The procedure, abridged: as §1
The nature of series [8]: Thermal stability assessed as compound remaining in presence of chymotrypsin at 37 degC incubated for 4 hrs by UPLC and MS method. The series is classed as ADME. As to conditions: read-out: Stability. The gist of the method: as §2
Series [9] is described as follows: Thermal stability assessed as compound hydrolysis using filly reduced form of compound in presence of chymotrypsin at 37 degC incubated for 4 hrs by UPLC and MS method. The settings on record: isolated protein. The series is classed as ADME. The gist of the method:
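Incubated with chymotrypsin at 37 °C for 4 h, then analysed by UPLC and MS.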

The target in series [10] is Alpha-amylase (Tenebrio molitor, UniProt P56634). The description is as §3. The procedure, abridged:
as §4

The nature of series [11]: Toxicity against BHK cells assessed as effect on cell viability up to 100 uM by Presto blue reagent based assay. Details: species or system Mesocricetus auratus. The settings on record: hamster.
A short description of series [12]: Toxicity against human HuH7 cells assessed as effect on cell viability up to 100 uM by Presto blue reagent based assay. The settings on record: huh-7.
Series [13] deals with Vero. Description: Toxicity against African green monkey Vero cells assessed as effect on cell viability up to 100 uM by Presto blue reagent based assay. The settings on record: chlorocebus sabaeus.
A short description of series [14]: Toxicity against human O type erythrocytes cells assessed as induction of hemolysis up to 100 uM. As to conditions: erythrocyte. The series is classed as cell-based. The gist of the method:
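Hemolysis tested on human type O erythrocytes at up to 100 μM. Cliotide T4 used as the hemolytic positive control. Absorbance read on a microplate reader.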

The test system of series [15] is Escherichia coli. Description: Antibacterial activity against Escherichia coli up to 100 uM by radial diffusion assay. The series is classed as functional, organism-based. The procedure, abridged:
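Radial diffusion assay against E. coli, peptide tested up to 100 μM. Positive control: D4R, a broad-spectrum antimicrobial peptide dendrimer made in-house.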

Active and inactive are the calls of the source. The calls are words filed in the database; no cut-off is given here. Where a SMILES comes first, the peptide text is derived from it. Bridges are numbered along the chain shown (N, C = ends). Where only a bound is given, the exact number is not on record here.

Chain of Alpha-amylase (Tenebrio molitor) (P56634 whole entry): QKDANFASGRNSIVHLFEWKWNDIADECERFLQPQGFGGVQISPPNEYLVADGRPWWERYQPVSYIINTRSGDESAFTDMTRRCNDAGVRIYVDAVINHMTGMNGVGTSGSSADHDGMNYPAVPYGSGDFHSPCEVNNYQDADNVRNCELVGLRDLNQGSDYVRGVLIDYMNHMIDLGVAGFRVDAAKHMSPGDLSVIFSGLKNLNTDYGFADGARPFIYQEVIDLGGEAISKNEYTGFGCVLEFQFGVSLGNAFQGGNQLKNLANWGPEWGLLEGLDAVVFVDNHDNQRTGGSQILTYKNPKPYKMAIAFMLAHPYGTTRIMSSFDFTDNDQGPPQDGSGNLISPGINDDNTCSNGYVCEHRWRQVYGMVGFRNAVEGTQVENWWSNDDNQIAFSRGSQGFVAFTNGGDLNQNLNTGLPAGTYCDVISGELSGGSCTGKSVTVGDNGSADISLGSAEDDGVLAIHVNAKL
Chain of Alpha-amylase (P56634 whole entry): as above

Take `CC[C@H](C)[C@@H]1NC(=O)CNC(=O)CNC(=O)[C@H]([C@@H](C)CC)NC(=O)[C@H](C(C)C)NC(=O)[C@@H]2CCCN2C(=O)[C@H](CCC(N)=O)NC(=O)[C@H]([C@@H](C)O)NC(=O)[C@@H]2CSSC[C@@H]3NC(=O)[C@H](Cc4ccc(O)cc4)NC(=O)[C@H](CCC(=O)O)NC(=O)CNC(=O)[C@H](CCCCN)NC(=O)[C@H](CCC(N)=O)NC(=O)[C@H](C)NC(=O)[C@@H](N)CSSC[C@H](NC(=O)[C@H](CSSC[C@@H](C(=O)N[C@@H](C)C(=O)O)NC1=O)NC(=O)[C@H](CCC(N)=O)NC(=O)[C@H](CC(C)C)NC(=O)[C@H](Cc1ccc(O)cc1)NC(=O)[C@H](C(C)C)NC(=O)[C@H](CO)NC3=O)C(=O)N[C@@H](CC(=O)O)C(=O)N1CCC[C@H]1C(=O)N[C@@H](Cc1ccc(O)cc1)C(=O)N[C@@H](Cc1cnc[nH]1)C(=O)N2`: the Stability result in [1] and in series [2] was “Stable” in each case.
On to `CC[C@H](C)[C@@H]1NC(=O)CNC(=O)CNC(=O)[C@H]([C@@H](C)CC)NC(=O)[C@H](C(C)C)NC(=O)[C@@H]2CCCN2C(=O)[C@H](CCC(N)=O)NC(=O)[C@H]([C@@H](C)O)NC(=O)[C@@H]2CSSC[C@@H]3NC(=O)[C@H](Cc4ccc(O)cc4)NC(=O)[C@H](CCC(=O)O)NC(=O)CNC(=O)[C@H](CCCCN)NC(=O)[C@H](CCC(N)=O)NC(=O)[C@H](C)NC(=O)[C@@H](N)CSSC[C@H](NC(=O)[C@H](CSSC[C@H](C(=O)N[C@@H](C)C(=O)O)NC1=O)NC(=O)[C@H](CCC(N)=O)NC(=O)[C@H](CC(C)C)NC(=O)[C@H](Cc1ccc(O)cc1)NC(=O)[C@H](C(C)C)NC(=O)[C@H](CO)NC3=O)C(=O)N[C@@H](CC(=O)O)C(=O)N1CCC[C@H]1C(=O)N[C@@H](Cc1ccc(O)cc1)C(=O)N[C@@H](Cc1cnc[nH]1)C(=O)N2`, for which the inhibition entry in series [3], in series [4], in [5] and in [6] was “inactive” in each case.
One may read the IC50 as the concentration at which inhibition is half-maximal. Take `CC[C@H](C)[C@@H]1NC(=O)CNC(=O)[C@H](CC(=O)O)NC(=O)[C@@H]2CSSC[C@@H]3NC(=O)[C@H](CC(C)C)NC(=O)[C@H](Cc4c[nH]c5ccccc45)NC(=O)[C@@H]4CCCN4C(=O)[C@H](CC(=O)O)NC(=O)[C@H](CSSC[C@H](N)C(=O)N[C@@H]([C@@H](C)CC)C(=O)N[C@@H](C)C(=O)N[C@@H](Cc4cnc[nH]4)C(=O)N[C@@H](Cc4ccc(O)cc4)C(=O)NCC(=O)N[C@@H](CCCCN)C(=O)N2)NC(=O)[C@H](CSSC[C@@H](C(=O)N[C@@H](CC(C)C)C(=O)O)NC(=O)[C@H](Cc2ccccc2)NC(=O)CNC(=O)[C@H]([C@@H](C)CC)NC(=O)[C@H]([C@@H](C)CC)NC(=O)[C@@H]2CCCN2C(=O)[C@@H]2CCCN2C(=O)[C@H]([C@@H](C)O)NC3=O)NC(=O)[C@H](CCC(N)=O)NC(=O)[C@H](CC(N)=O)NC(=O)[C@H]([C@@H](C)CC)NC1=O` (H-CIAHYGKCDGIINQCCDPWLCTPPIIGFCL-OH; disulfide 1-16, 8-21, 15-29): the values for the Stability result in series [1], in series [2] and in series [9] were “Stable”, “Stable” and “Unstable”, respectively. The remaining at 1 h in series [7] was greater than 90%. Further, in series [8], the remaining at 4 h was greater than 90%. For the same compound, in series [3], the inhibition result was “Dose-dependent effect”. The compound further displayed an IC50 in [10] of 2600 nM. In addition, the inhibition entry in series [4], in series [5] and in [6] was “inactive” throughout. The Activity entry in [11], in series [12], in series [13] and in series [14] was “Non-toxic” each time. Besides, the result in series [15] was inactive.
